Laboratory results published in PubChem BioAssay.
Records with an inconclusive call do not appear.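 The calls were made as follows, unless noted: active = viability increase at or above a cutoff of the median across tested compounds plus 3 SD (cut at about 8.5% in these data, passing the limit was not always enough); inconclusive = some gains above the cutoff, reason not given; inactive = the rest.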

Tests used:
[1] = OD615 S. cerevisiae growth inhibition, permissive medium, pilot counter-assay, permissive growth control for S. cerevisiae lifespan shortening project (AID 705;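 active = growth inhibition above 25% in both replicates, a cutoff set 3 SD above the mean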); settings: OD615, 24 h, at 10 µM, active compounds read high
Summary of the method: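 Timing: 24 h exposure, 30 °C / Material: Saccharomyces cerevisiae strain carrying genetically modified DeaD replicative-lifespan system / Signal: OD at 615 nm / Compound: 10 µM single dose, 0.25% DMSO / Medium: SC raffinose/galactose permissive medium / Evaluation: reduction in yeast growth (OD615)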

[2] = Restrictive medium S. cerevisiae growth inhibition, OD615, pilot screen of yeast lifespan reduction project, restrictive growth control (AID 706;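 active = growth inhibition above a set limit, 3 SD over mean compound inhibition, in both replicates, cut at about 43% in these data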;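 also: modified DeaD lifespan yeast strain shifted to restrictive glucose medium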); settings: OD615, 48 h, at 10 µM, active compounds read high
Summary of the method: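 System: Engineered S. cerevisiae DeaD strain | Detection: OD615 | Buffer or medium: CSMM-D glucose medium | Doses: 10 µM compound, 0.25% DMSO | Timing: 4 h pre-growth plus 48 h compound exposure, 30 °C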

[3] = viability gain of MRP-1-high H69AR cells under doxorubicin, pilot screen, MRP-1 activator project, CellTiter-Glo, duplicate (AID 807); settings: H69AR viability with doxorubicin, CellTiter-Glo luminescence; at 10 µM; active compounds read high;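 also: compound pretreatment 18-22 h then 72 h combined with doxorubicin; 0% = doxorubicin alone and 100% = vehicle without doxorubicin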
[4] = growth suppression of beta-catenin knockout HCT116, pilot screen, human colon tumor cells (AID 823;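 active = cell viability at or below a set limit in both duplicate runs, the limit being the all-compound median minus 4 SD, cut at about 23% in these data, passing the limit was not always enough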;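 also: 0% = wells killed by 20 µM Hyamine and 100% = untreated DMSO cell wells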); settings: CellTiter-Glo, 60 h, at 10 µM, active compounds read low
[5] = growth suppression of PTEN-deleted HCT116, pilot screen, cell-based, HCT116 clonal line, CellTiter-Glo (AID 824;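 active = viability at or below 27.92% in each of two runs, the all-compound median minus 4 SD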;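 also: 0% = 20 µM Hyamine control and 100% = vehicle cell control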); settings: 60 h, at 10 µM, active compounds read low
[6] = inhibitors of the yeast RAM network, pilot screen, dse1pr::URA3 reporter, 5-FOA selection (AID 869;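 active = inhibition over a set limit, the all-compound mean plus 3 SD, in both replicate runs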;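 also: 0% = DMSO wells with no growth and 100% = 10 µM 1-NA-PP1 with full growth; RAM network block rescues cells from 5-FOA so hits raise OD615 growth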); settings: S. cerevisiae dse1pr::URA3 5-FOA growth, OD615, 2 d; at 10 µM; active compounds read high; strain carries analog-sensitive mutant Cbk1 kinase
[7] = RAM signaling pathway blockade in yeast – S. cerevisiae, Pdr1DBD-CYC8 efflux-inhibited sensitized strain, primary screen (AID 1298;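 active = RAM network inhibition above 8.4% in each of two replicates, 3 SD over the compound average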;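 also: 0% = DMSO untreated cells without growth and 100% = 10 µM 1-NA-PP1 full growth; higher means more yeast growth rescued from 5-FOA killing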); settings: S. cerevisiae cbk1-as DSE1-URA3 strain, 5-FOA growth OD615, 2 d; at 50 µM; active compounds read high

CCCS(=O)(=O)NCCc1cc2ccc(OC)cc2[nH]c1=O
inactive: growth inhibition [1] -13.2% | growth inhibition [2] -5.31% | viability increase [3] -2.79% | viability [4] 97.4% | viability [5] 90.1% | inhibition [6] 2.56% | RAM network inhibition [7] 2.19%

COC(=O)c1ccc(NC(=O)Cn2nc(SC)n(N)c2=S)cc1
inactive: growth inhibition [1] -11.2% | growth inhibition [2] -14.1% | viability increase [3] -0.99% | viability [4] 98% | viability [5] 99.3% | inhibition [6] 1.85% | RAM network inhibition [7] 7.07%

O=C(CSc1cn(CCNC(=O)c2ccccc2)c2ccccc12)NCc1ccco1
inactive: growth inhibition [1] -4.76% | growth inhibition [2] -10.4% | viability increase [3] -5.29% | viability [4] 84.1% | viability [5] 84.3% | inhibition [6] 0.64% | RAM network inhibition [7] 5.98%

CCOC(=O)N1CCC(NC(=O)c2ccc(CS(=O)(=O)c3ccccc3C)o2)CC1
inactive: growth inhibition [1] -9.38% | growth inhibition [2] -19.7% | viability increase [3] -0.86% | viability [4] 106% | viability [5] 98.5% | inhibition [6] -0.185% | RAM network inhibition [7] 7.2%

CC(C)Sc1nc2c(cnn2-c2ccc(F)cc2)c(=O)[nH]1
inactive: growth inhibition [1] -8.33% | growth inhibition [2] -1.79% | viability increase [3] -3.72% | viability [4] 90.7% | viability [5] 97.3% | inhibition [6] 0.795% | RAM network inhibition [7] 3.54%

CC1CCN(C(=O)C(Cc2ccccc2)NS(=O)(=O)c2ccc3c(c2)oc(=O)n3C)CC1 (stereo not drawn)
inactive: growth inhibition [1] -12.5% | growth inhibition [2] -17.6% | viability increase [3] -1.4% | viability [4] 104% | viability [5] 94.1% | inhibition [6] 1.85% | RAM network inhibition [7] 8.04%

CCOc1ccc(-c2nc(CSCC(=O)N3CCN(C(=O)c4ccco4)CC3)c(C)o2)cc1
inactive: growth inhibition [1] -0.515% | growth inhibition [2] 26% | viability increase [3] -2.43% | viability [4] 81.9% | viability [5] 90.4% | inhibition [6] 0.525% | RAM network inhibition [7] 10.9%

O=C(NCCc1ccccc1)c1ccc(Br)o1
inactive: growth inhibition [1] -7.62% | growth inhibition [2] 1.48% | viability increase [3] 0.4% | viability [4] 104% | viability [5] 103% | inhibition [6] 0.77% | RAM network inhibition [7] 1.44%

Cc1noc(C)c1S(=O)(=O)N(CC(=O)NCc1ccc(Cl)cc1)c1ccc2c(c1)OCO2
inactive: growth inhibition [1] -13.6% | growth inhibition [2] -7.5% | viability increase [3] -3.36% | viability [4] 104% | viability [5] 97.9% | inhibition [6] 2.81% | RAM network inhibition [7] 1%

COc1cccc(CNC(=O)c2ccc(NC(=O)C3CCCO3)cc2)c1 (stereo not drawn)
inactive: growth inhibition [1] -23.1% | growth inhibition [2] -16.5% | viability increase [3] 0.53% | viability [4] 95.1% | viability [5] 97.2% | inhibition [6] 1.14% | RAM network inhibition [7] 7.03%

COc1ccccc1NC(=O)CSc1nnc(-c2ccccc2)o1
inactive: growth inhibition [1] -16% | growth inhibition [2] -11% | viability increase [3] -0.16% | viability [4] 77.6% | viability [5] 71.1% | inhibition [6] 2.4% | RAM network inhibition [7] 1.53%

O=C(Cn1ncc2c1-c1ccccc1OC2)Nc1ccc(S(=O)(=O)N2CCCCC2)cc1
inactive: growth inhibition [1] 0.515% | growth inhibition [2] -5.21% | viability increase [3] -2.69% | viability [4] 90.7% | viability [5] 84.8% | inhibition [6] 0.655% | RAM network inhibition [7] 4.53%

COc1ccc(-c2nnc(SCC(=O)NC3CCCCC3)o2)cc1OC
inactive: growth inhibition [1] -3.22% | growth inhibition [2] 1.43% | viability increase [3] -2.07% | viability [4] 98.5% | viability [5] 98.4% | inhibition [6] 1.34% | RAM network inhibition [7] 2.65%

C/C(=C\C(=O)c1ccc(C)cc1)Nc1cccc(O)c1
inactive: growth inhibition [1] 4.13% | growth inhibition [2] -2.96% | viability increase [3] -4.74% | viability [4] 99.2% | viability [5] 92.8% | inhibition [6] 2.13% | RAM network inhibition [7] -0.26%

S=c1sc2c(N3CCOCC3)ncnc2n1-c1ccccc1
inactive: growth inhibition [1] -11.6% | growth inhibition [2] 8.65% | viability increase [3] -3.12% | viability [4] 102% | viability [5] 94.9% | inhibition [6] 1.64% | RAM network inhibition [7] 4.8%

Cc1oc(-c2ccc(Cl)cc2)nc1CN1CCC(C(=O)NCCCN2CCCC2=O)CC1
inactive: growth inhibition [1] -13.4% | growth inhibition [2] -11.7% | viability increase [3] -2.67% | viability [4] 93.1% | viability [5] 89% | inhibition [6] 1.76% | RAM network inhibition [7] 4.34%

CN(CCO)c1ncnc2nc[nH]c12
inactive: growth inhibition [1] -10.4% | growth inhibition [2] -7.77% | viability increase [3] 0.3% | viability [4] 104% | viability [5] 93.2% | inhibition [6] 1.36% | RAM network inhibition [7] 1.71%

COc1ccc2c(c1)NC1(O)c3ccccc3C(=O)C21O (stereo not drawn)
inactive: growth inhibition [1] -5.39% | growth inhibition [2] 4.5% | viability increase [3] -1.41% | viability [4] 99.3% | viability [5] 98.3% | inhibition [6] 1.53% | RAM network inhibition [7] 3.44%

COc1ccc(NC(=O)CCS(=O)(=O)c2cccc3nonc23)c(OC)c1
inactive: growth inhibition [1] -4.67% | growth inhibition [2] -11.7% | viability increase [3] -2.54% | viability [4] 96.2% | viability [5] 93.8% | inhibition [6] 0.51% | RAM network inhibition [7] 2.06%

COc1ccc(NC2=CC(=O)CC(C)(C)C2)cc1OC
inactive: growth inhibition [1] -5.52% | growth inhibition [2] -8.65% | viability increase [3] -3.58% | viability [4] 96.8% | viability [5] 89.2% | inhibition [6] 0.975% | RAM network inhibition [7] 0.37%

Cc1ccccc1-c1nc(CS(=O)CC(=O)NCCN2CCOCC2)c(C)o1 (stereo not drawn)
inactive: growth inhibition [1] 0.43% | growth inhibition [2] 1.41% | viability increase [3] -1.4% | viability [4] 101% | viability [5] 91.2% | inhibition [6] 1.11% | RAM network inhibition [7] 9.97%

C=CCOc1cccc(C2c3c(oc4ccc(F)cc4c3=O)C(=O)N2CCCN2CCOCC2)c1 (stereo not drawn)
inactive: growth inhibition [1] -4.2% | growth inhibition [2] 2.91% | viability increase [3] -5.54% | viability [4] 93% | viability [5] 93.5% | inhibition [6] -0.045% | RAM network inhibition [7] 1.42%

COc1ccc(N2CSC3=C(C#N)C(c4cc(OC)ccc4OC)CC(=O)N3C2)c(OC)c1 (stereo not drawn)
inactive: growth inhibition [1] -1.38% | growth inhibition [2] 21.7% | viability increase [3] -6.09% | viability [4] 80.5% | viability [5] 82.6% | inhibition [6] 0.54% | RAM network inhibition [7] 2.28%

CCOC(=O)c1ccc(NC(=O)CCC(=O)OC)cc1
inactive: growth inhibition [1] 5.7% | growth inhibition [2] -1.83% | viability increase [3] -1.2% | viability [4] 96.8% | viability [5] 98.3% | inhibition [6] 1.98% | RAM network inhibition [7] 3.41%
